From PubChem BioAssay AID489015 (The Scripps Research Institute Molecular Screening Center, 2010)
The source made the active and inactive calls.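 How the source made its calls: active means malaria parasite growth inhibition in red cells reaching a set limit in at least one replicate; inactive means below that limit in every replicate.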

System: P. falciparum 3D7 in RBCs, 3H-hypoxanthine incorporation, 48 h
Experiment: single-dose antimalarial blood-stage activity – cell-based, radiolabel, RBCs, powder samples, M18AAP inhibitor project, late-stage follow-up (AID 489015)
Details: at 10 µM; active compounds read high
How it was run: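 Times: 48 h exposure, 37 °C, low-oxygen gas mix / System: P. falciparum 3D7 in erythrocytes / Compound: 10 µM single dose, DMSO ≤1% / Buffer or medium: hypoxanthine-free RPMI 1640, 10% serum / Detection: Radiotracer incorporation measured by beta counting of harvested cells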

**Q.** Which growth inhibition does the source give for O=C(CSc1nnc(-c2ccccc2)o1)Nn1cnnc1 here?
**A.** 11% (inactive)

**Q.** Which growth inhibition does the source give for COc1ccc(Cl)cc1NC(=O)Nn1cnnc1 here?
**A.** 5.83% (inactive)

**Q.** With O=[N+]([O-])c1cc([N+](=O)[O-])c2cccnc2c1Oc1ccccc1O as the compound, how does the growth inhibition read?
**A.** 13.4% (inactive)

**Q.** How did the growth inhibition turn out when Oc1ccc(C2=Nn3c(nnc3-c3ccco3)SC2)cc1O was run?
**A.** 20.8% (inactive)

**Q.** COC(=O)c1cc(C(=O)Nn2cnnc2)cc([N+](=O)[O-])c1 was tested. Which growth inhibition did it give?
**A.** 0% (inactive)

**Q.** O=c1[nH]c(=S)[nH]c(O)c1/C=C1\C=c2ccccc2=N1 was tested. Which growth inhibition did it give?
**A.** 2.67% (inactive)

**Q.** For Cc1nc(-c2ccc(O)c(O)c2)cs1, which growth inhibition is on record?
**A.** 0.778% (inactive)

**Q.** Which growth inhibition does the source give for Nc1nncn1C(=O)CCCOc1ccc(Cl)cc1Cl here?
**A.** 3.17% (inactive)

**Q.** For O=C(Nc1ccccc1Cl)Nn1cnnc1, which growth inhibition is on record?
**A.** 7.83% (inactive)

**Q.** COc1cc(Br)cc(/C=N/c2ncn[nH]2)c1O was tested. Which growth inhibition did it give?
**A.** 4.83% (inactive)

**Q.** For Cc1ccc(Cl)cc1NC(=O)Nn1cnnc1, which growth inhibition is on record?
**A.** 2.5% (inactive)

**Q.** For Cc1cc(=O)[nH]c(SCC(=O)c2ccc(O)c(O)c2)n1, which growth inhibition is on record?
**A.** 0.833% (inactive)

**Q.** Which growth inhibition does the source give for Cc1cccc(NC(=S)Nn2cnnc2)c1C here?
**A.** 16.5% (inactive)

**Q.** With CN1CCc2cccc3c2[C@@H]1Cc1ccc(O)c(O)c1-3 as the compound, how does the growth inhibition read?
**A.** 87%

**Q.** How did the growth inhibition turn out when Oc1ccc(-c2csc(-c3ccccc3)n2)cc1O was run?
**A.** 20.6%

**Q.** How did the growth inhibition turn out when O=C(NC(=S)Nn1cnnc1)c1ccccc1Br was run?
**A.** 0% (inactive)

**Q.** How did the growth inhibition turn out when COc1cc([N+](=O)[O-])ccc1NC(=O)Nn1cnnc1 was run?
**A.** 0% (inactive)

**Q.** How did the growth inhibition turn out when COc1ccc2nc(C)cc(SCC(=O)N/N=C/c3ccc(O)c(O)c3)c2c1 was run?
**A.** 3.22% (inactive)

**Q.** Oc1ccc(-c2csc(-c3cccnc3)n2)cc1O was tested. Which growth inhibition did it give?
**A.** 7.67% (inactive)

**Q.** For Cc1c(Cl)cccc1NC(=O)Nn1cnnc1, which growth inhibition is on record?
**A.** 9.17% (inactive)

**Q.** For CCOC(=O)C1=C(CS(=O)(=O)c2ccc(F)cc2)NC(=O)NC1c1ccc(O)c(O)c1 (stereo unspecified), which growth inhibition is on record?
**A.** 0.667% (inactive)

**Q.** How did the growth inhibition turn out when CC1=NNC(=O)/C1=C\c1cn(-c2ccccc2)nc1-c1ccc(F)cc1 was run?
**A.** 20.7% (inactive)

**Q.** With O=C(CSc1ncn[nH]1)OCN1C(=O)c2ccccc2C1=O as the compound, how does the growth inhibition read?
**A.** 3% (inactive)

**Q.** With O=C(Nc1ccc(Br)cc1Cl)Nn1cnnc1 as the compound, how does the growth inhibition read?
**A.** 4.67% (inactive)

**Q.** Which growth inhibition does the source give for COc1cccc2c(SCC(=O)N/N=C/c3ccc(O)c(O)c3)cc(C)nc12 here?
**A.** 1.5% (inactive)

**Q.** For COC(=O)CN(n1cnnc1)S(=O)(=O)c1ccc(C)cc1, which growth inhibition is on record?
**A.** 0% (inactive)

**Q.** With S=C(Nc1cc(Cl)ccc1Cl)Nn1cnnc1 as the compound, how does the growth inhibition read?
**A.** 0% (inactive)

**Q.** Which growth inhibition does the source give for CC(C)n1c(SCC(=O)Nc2nncs2)nnc1-c1ccco1 here?
**A.** 1.33% (inactive)

**Q.** For Cc1cc(C)n2c(=S)[nH]nc2n1, which growth inhibition is on record?
**A.** 35.6%

**Q.** O=C(Nc1cccc(Cl)c1Cl)Nn1cnnc1 was tested. Which growth inhibition did it give?
**A.** 1% (inactive)

**Q.** With OC(Cn1cnnc1)c1ccccc1 (stereo unspecified) as the compound, how does the growth inhibition read?
**A.** 0% (inactive)

**Q.** For Cc1ccc(Cl)cc1NC(=S)Nn1cnnc1, which growth inhibition is on record?
**A.** 0% (inactive)

**Q.** With CN1C(=O)N(c2cccc3ccccc23)C(n2cncn2)C1(C)C (stereo unspecified) as the compound, how does the growth inhibition read?
**A.** 0% (inactive)

**Q.** With O=S(=O)(Nn1cnnc1)c1ccccc1 as the compound, how does the growth inhibition read?
**A.** 3% (inactive)

**Q.** O=C(Nc1cc(Cl)ccc1Cl)Nn1cnnc1 was tested. Which growth inhibition did it give?
**A.** 1.5% (inactive)

**Q.** With CCN(CC)S(=O)(=O)c1ccc(C(=O)Nn2cnnc2)cc1 as the compound, how does the growth inhibition read?
**A.** 0.5% (inactive)

**Q.** With O=c1[nH]c(CSc2ncn[nH]2)nc2ccccc12 as the compound, how does the growth inhibition read?
**A.** 1.83% (inactive)

**Q.** For COC(=O)CN(n1cnnc1)S(=O)(=O)c1ccccc1, which growth inhibition is on record?
**A.** 1.67% (inactive)

**Q.** For COc1cc([N+](=O)[O-])ccc1NC(=S)Nn1cnnc1, which growth inhibition is on record?
**A.** 8.67% (inactive)

**Q.** With CS(=O)(=O)c1ccc2c(c1)sc1nc(=O)c(/C=C3/C=CC(=O)C(O)=C3)c(N)n12 as the compound, how does the growth inhibition read?
**A.** 22.6% (inactive)

**Q.** Br/C(C=Nn1cnnc1)=C\c1ccccc1 was tested. Which growth inhibition did it give?
**A.** 71.8%

**Q.** Which growth inhibition does the source give for O=C(Nc1ccc(Cl)c(Cl)c1)Nn1cnnc1 here?
**A.** 5.67% (inactive)

**Q.** With O=C(Nn1cnnc1)c1csc2ccccc12 as the compound, how does the growth inhibition read?
**A.** 0% (inactive)

**Q.** How did the growth inhibition turn out when Cc1ccc([N+](=O)[O-])cc1-c1[nH]c(-c2ccc(O)c(O)c2)nc1-c1ccccc1 was run?
**A.** 4.11% (inactive)

**Q.** Which growth inhibition does the source give for O=C(O)c1cn[nH]c1-n1cnnn1 here?
**A.** 3.83% (inactive)

**Q.** For COc1ccc(C(=O)n2cnnc2N)cc1, which growth inhibition is on record?
**A.** 2.5% (inactive)

**Q.** For CCc1ccccc1NC(=S)Nn1cnnc1, which growth inhibition is on record?
**A.** 0% (inactive)

**Q.** With O=C(Nn1cnnc1)c1ccccc1-c1ccccc1 as the compound, how does the growth inhibition read?
**A.** 0.5% (inactive)

**Q.** How did the growth inhibition turn out when O=C(CSc1nn(-c2ccccc2)c(=S)s1)Nn1cnnc1 was run?
**A.** 0% (inactive)

**Q.** With Oc1ccc(/C=C/c2cc(O)cc(O)c2)cc1 as the compound, how does the growth inhibition read?
**A.** 1.33% (inactive)

**Q.** How did the growth inhibition turn out when CC1(C)CC(=O)c2c(oc3cc(O)c(O)cc23)C1 was run?
**A.** 2.83% (inactive)

**Q.** Which growth inhibition does the source give for O=C(Nc1ccc([N+](=O)[O-])cc1)Nn1cnnc1 here?
**A.** 28.7% (inactive)

**Q.** With O=C(CSc1ncn[nH]1)Nc1nc(-c2ccccc2)ns1 as the compound, how does the growth inhibition read?
**A.** 4.5% (inactive)

**Q.** NCCc1ccc(O)c(O)c1 was tested. Which growth inhibition did it give?
**A.** 0.5% (inactive)

**Q.** Oc1ccc(CCNc2c3ccccc3nc3ccccc23)cc1O was tested. Which growth inhibition did it give?
**A.** 96.3%

**Q.** O=C(Nc1ccc(Cl)cc1Cl)Nn1cnnc1 was tested. Which growth inhibition did it give?
**A.** 0% (inactive)

**Q.** How did the growth inhibition turn out when Oc1cc(O)c2c(c1)O[C@H](c1ccc(O)c(O)c1)[C@H](O)C2 was run?
**A.** 1% (inactive)

**Q.** For O=C(CNC(=O)c1ccccc1)NCCc1ccc(O)c(O)c1, which growth inhibition is on record?
**A.** 0.333% (inactive)

**Q.** COC(=O)CN(n1cnnc1)S(=O)(=O)c1ccccc1Cl was tested. Which growth inhibition did it give?
**A.** 4.5% (inactive)

**Q.** Cc1nc2ccccn2c1C(=O)NNC(=O)Nc1ccccc1 was tested. Which growth inhibition did it give?
**A.** 0.667% (inactive)

**Q.** How did the growth inhibition turn out when Cc1cc(OCC(=O)Nn2cnnc2)ccc1Br was run?
**A.** 3.67% (inactive)

**Q.** How did the growth inhibition turn out when COc1cccc(-c2cc(C(=O)Nn3cnnc3)c3ccccc3n2)c1 was run?
**A.** 7.11% (inactive)

**Q.** For Oc1ccc(-c2cn3ccccc3n2)cc1O, which growth inhibition is on record?
**A.** 5.33% (inactive)

**Q.** For O=C(COc1ccccc1C(=O)N/N=C/c1ccc(O)c(O)c1)N/N=C/c1ccc(O)c(O)c1, which growth inhibition is on record?
**A.** 66%

**Q.** How did the growth inhibition turn out when O=C(Nc1cccc(C(F)(F)F)c1)Nn1cnnc1 was run?
**A.** 0% (inactive)

**Q.** How did the growth inhibition turn out when Cc1ccc(NC(=S)Nn2cnnc2)c(C)c1 was run?
**A.** 0% (inactive)

**Q.** Which growth inhibition does the source give for CC1(C)CC2(CC(c3ccccc3F)c3ccc(O)c(O)c3O2)NC(=S)N1 (stereo unspecified) here?
**A.** 0.167% (inactive)

**Q.** Cc1ccc(-n2c(O)c(/C=N/n3cnnc3)c3ccccc3c2=O)cc1 was tested. Which growth inhibition did it give?
**A.** 3.33% (inactive)

**Q.** COc1ccc(NC(=O)NNC(=O)CCc2ccc(O)c(O)c2)cc1OC was tested. Which growth inhibition did it give?
**A.** 5.67% (inactive)

**Q.** Which growth inhibition does the source give for O=C(CSc1nc2ccccc2c(=O)[nH]1)c1ccc(O)c(O)c1 here?
**A.** 8.89% (inactive)

**Q.** How did the growth inhibition turn out when Cc1cc(C)cc(C(=O)n2cnnc2N)c1 was run?
**A.** 44.8%

**Q.** O=c1c(O)c(-c2ccc(O)c(O)c2)oc2cc(O)cc(O)c12 was tested. Which growth inhibition did it give?
**A.** 0% (inactive)

**Q.** Which growth inhibition does the source give for CCC(C)c1ccc(O)c(N)c1 (stereo unspecified) here?
**A.** 95.1%

**Q.** How did the growth inhibition turn out when O=C(O)c1ccc(O)c(O)c1 was run?
**A.** 7.17% (inactive)

**Q.** With O=C(O)CSc1ncn[nH]1 as the compound, how does the growth inhibition read?
**A.** 2.83% (inactive)

**Q.** For O=c1c2c([N+](=O)[O-])cc([N+](=O)[O-])cc2sn1Cc1ccccc1, which growth inhibition is on record?
**A.** 5.11% (inactive)
